From ChEMBL document CHEMBL5576142, “Exploring 2-Sulfonylpyrimidine Warheads as Acrylamide Surrogates for Targeted Covalent Inhibition: A BTK Story” (J Med Chem, 2024)
pIC50: −log10 of the molar value. The source made the active and inactive calls. The calls are words filed in the database; no cut-off is given here.

What was measured:
TMD8 [1] = assay: Induction of pyroptosis in human TMD8 cells assessed as upregulation of TLR4 gene expression at 1 uM incubated for 8 hrs by RNA-sequencing analysis; assay type: functional, cell-based
In short: (§1)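 TMD8 cells (RPMI-1640, 10% FBS, glutamine) exposed to compound at 1 μM or DMSO for 8 h. Total RNA extracted and analysed by RNA-seq. Differential expression called against DMSO at FDR < 0.01 with |log2FC| > 0.5.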

[2] = molecular target: T1, Tyrosine-protein kinase BTK (Homo sapiens, UniProt Q06187); details: OCILY7, dose 500.0 nM, time 1.0 hrs
TMD8 [3] = assay: Induction of necroptosis in human TMD8 cells assessed as upregulation of TRPM7 gene expression at 1 uM incubated for 8 hrs by RNA-sequencing analysis; assay type: functional, cell-based; in short: as §1
TMD8 [4] = assay: Induction of apoptosis in human TMD8 cells assessed as necrotic cells at 100 nM incubated for 72 hrs by Annexin-V/PI staining based flow cytometry (reference value: 3 %); assay type: functional
TMD8 [5] = assay: Induction of apoptosis in human TMD8 cells assessed as late apoptotic cells at 10 nM incubated for 72 hrs by Annexin-V/PI staining based flow cytometry (reference value: 25.4 %); assay type: functional
[6] = system: Epidermal growth factor receptor (Homo sapiens), P00533 [L861Q]; assay: Inhibition of EGFR L861Q mutant (unknown origin) expressed in expressed in Escherichia coli BL21 at 1 uM incubated for 1 hr by Eurofins-KinomeScan assay relative to control
Epidermal growth factor receptor (Homo sapiens), P00533 [L861Q], sequence (P00533 whole entry L861Q): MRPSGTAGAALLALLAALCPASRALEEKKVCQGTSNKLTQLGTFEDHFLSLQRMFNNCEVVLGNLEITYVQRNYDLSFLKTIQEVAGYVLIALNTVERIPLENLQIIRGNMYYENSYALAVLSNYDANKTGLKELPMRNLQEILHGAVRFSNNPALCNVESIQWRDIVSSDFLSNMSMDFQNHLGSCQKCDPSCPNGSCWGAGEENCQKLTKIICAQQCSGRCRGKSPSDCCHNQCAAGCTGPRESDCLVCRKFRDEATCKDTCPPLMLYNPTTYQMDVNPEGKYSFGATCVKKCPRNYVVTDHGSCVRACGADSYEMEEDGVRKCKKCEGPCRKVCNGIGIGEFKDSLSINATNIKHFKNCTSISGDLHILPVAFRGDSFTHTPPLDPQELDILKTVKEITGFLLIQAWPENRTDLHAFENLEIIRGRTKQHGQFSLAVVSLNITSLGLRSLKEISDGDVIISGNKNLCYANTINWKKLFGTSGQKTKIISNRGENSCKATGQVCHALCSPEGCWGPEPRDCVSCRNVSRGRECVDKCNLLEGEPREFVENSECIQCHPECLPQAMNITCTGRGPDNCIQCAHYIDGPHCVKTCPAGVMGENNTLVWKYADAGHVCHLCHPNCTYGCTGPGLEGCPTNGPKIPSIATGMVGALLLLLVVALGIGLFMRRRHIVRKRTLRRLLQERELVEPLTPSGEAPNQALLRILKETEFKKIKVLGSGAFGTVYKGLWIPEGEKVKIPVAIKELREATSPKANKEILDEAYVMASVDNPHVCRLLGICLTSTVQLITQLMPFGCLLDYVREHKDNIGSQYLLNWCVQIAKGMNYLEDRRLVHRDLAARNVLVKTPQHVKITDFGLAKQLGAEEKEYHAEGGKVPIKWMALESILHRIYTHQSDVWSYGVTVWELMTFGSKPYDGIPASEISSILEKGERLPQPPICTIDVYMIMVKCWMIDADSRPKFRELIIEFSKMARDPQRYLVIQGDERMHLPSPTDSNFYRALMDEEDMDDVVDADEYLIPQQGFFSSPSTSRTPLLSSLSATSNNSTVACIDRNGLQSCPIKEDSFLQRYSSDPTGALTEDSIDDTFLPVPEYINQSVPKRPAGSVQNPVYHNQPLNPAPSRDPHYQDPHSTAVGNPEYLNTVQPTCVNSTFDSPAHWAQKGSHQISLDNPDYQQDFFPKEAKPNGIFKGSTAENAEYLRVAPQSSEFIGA

TMD8 [7] = assay: Induction of necroptosis in human TMD8 cells assessed as upregulation of TLR4 gene expression at 1 uM incubated for 8 hrs by RNA-sequencing analysis; assay type: functional, cell-based; in short: as §1
[8] = system: Epidermal growth factor receptor (Homo sapiens), P00533 [T790M]; assay: Inhibition of EGFR T790M mutant (unknown origin) expressed in expressed in Escherichia coli BL21 at 1 uM incubated for 1 hr by Eurofins-KinomeScan assay relative to control
Epidermal growth factor receptor (Homo sapiens), P00533 [T790M], sequence (P00533 whole entry T790M): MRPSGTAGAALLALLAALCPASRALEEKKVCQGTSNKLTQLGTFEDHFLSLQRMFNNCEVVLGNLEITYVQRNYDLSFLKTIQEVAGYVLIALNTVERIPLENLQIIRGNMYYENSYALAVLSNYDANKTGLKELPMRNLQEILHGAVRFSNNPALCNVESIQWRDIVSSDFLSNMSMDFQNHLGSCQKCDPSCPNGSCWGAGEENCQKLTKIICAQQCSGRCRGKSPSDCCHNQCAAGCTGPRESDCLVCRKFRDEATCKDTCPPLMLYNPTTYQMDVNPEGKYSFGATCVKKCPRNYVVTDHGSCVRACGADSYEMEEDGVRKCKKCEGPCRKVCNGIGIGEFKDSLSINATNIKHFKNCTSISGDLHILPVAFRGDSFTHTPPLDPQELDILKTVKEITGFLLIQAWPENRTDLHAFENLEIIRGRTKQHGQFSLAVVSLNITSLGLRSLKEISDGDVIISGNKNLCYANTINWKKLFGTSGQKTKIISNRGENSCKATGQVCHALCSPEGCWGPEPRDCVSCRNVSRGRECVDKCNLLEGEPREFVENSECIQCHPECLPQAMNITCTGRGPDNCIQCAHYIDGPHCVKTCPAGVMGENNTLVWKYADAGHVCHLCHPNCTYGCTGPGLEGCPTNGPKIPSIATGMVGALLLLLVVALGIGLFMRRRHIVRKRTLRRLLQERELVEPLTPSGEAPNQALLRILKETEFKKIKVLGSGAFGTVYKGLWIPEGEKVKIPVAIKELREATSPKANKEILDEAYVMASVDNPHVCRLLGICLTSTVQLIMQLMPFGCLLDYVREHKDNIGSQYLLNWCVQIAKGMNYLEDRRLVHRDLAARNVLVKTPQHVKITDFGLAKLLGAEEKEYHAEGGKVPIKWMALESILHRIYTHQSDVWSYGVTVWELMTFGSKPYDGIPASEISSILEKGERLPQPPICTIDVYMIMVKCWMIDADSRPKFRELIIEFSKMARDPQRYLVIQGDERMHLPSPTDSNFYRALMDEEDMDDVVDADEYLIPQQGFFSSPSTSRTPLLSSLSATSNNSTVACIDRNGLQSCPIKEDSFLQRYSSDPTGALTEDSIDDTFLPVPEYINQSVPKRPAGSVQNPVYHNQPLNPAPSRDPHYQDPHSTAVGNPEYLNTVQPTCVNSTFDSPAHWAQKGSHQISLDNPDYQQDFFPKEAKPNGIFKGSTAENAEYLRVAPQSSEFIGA

TMD8 [9] = assay: Induction of apoptosis in human TMD8 cells assessed as early apoptotic cells at 10 nM incubated for 72 hrs by Annexin-V/PI staining based flow cytometry (reference value: 4.8 %); assay type: functional
[10] = GSH reactivity in PBS buffer at pH 7.4 assessed as pseudo-first order rate constant incubated upto 6 hrs at 20 degreeC by LC-MS analysis; assay type: physicochemical; details: pH 7.4, 6 h
In short: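 Compound at 100 μM with 1 mM GSH (10 equiv) in PBS pH 7.4, containing 100 μM 4-hydroxybenzoic acid as internal standard and 5% v/v DMSO, held at 20 °C. LC-MS traces taken every 10 min. Normalized integrals plotted against time to give a pseudo-first-order rate constant. Run in triplicate.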

[11] = molecular target: T1, Tyrosine-protein kinase BTK; details: OCILY7, dose 500.0 nM, time 1.0 hrs; remark: listed apart in the source
[12] = molecular target: T1, Tyrosine-protein kinase BTK; assay: Inhibition of BTK in anti-IgM induced human OCILY7 cells assessed as increase in calcium flux at 250 nM incubated for […] followed by anti-IgM and Pluronic F127 stimulation measured after […] by Fluo-3 AM based flow cytometry; assay type: cell-based; details: time 5.0 hrs
[13] = system: Epidermal growth factor receptor (Homo sapiens), P00533 [G719S]; assay: Inhibition of EGFR G719S mutant (unknown origin) expressed in expressed in Escherichia coli BL21 at 1 uM incubated for 1 hr by Eurofins-KinomeScan assay relative to control
Epidermal growth factor receptor (Homo sapiens), P00533 [G719S], sequence (P00533 whole entry G719S): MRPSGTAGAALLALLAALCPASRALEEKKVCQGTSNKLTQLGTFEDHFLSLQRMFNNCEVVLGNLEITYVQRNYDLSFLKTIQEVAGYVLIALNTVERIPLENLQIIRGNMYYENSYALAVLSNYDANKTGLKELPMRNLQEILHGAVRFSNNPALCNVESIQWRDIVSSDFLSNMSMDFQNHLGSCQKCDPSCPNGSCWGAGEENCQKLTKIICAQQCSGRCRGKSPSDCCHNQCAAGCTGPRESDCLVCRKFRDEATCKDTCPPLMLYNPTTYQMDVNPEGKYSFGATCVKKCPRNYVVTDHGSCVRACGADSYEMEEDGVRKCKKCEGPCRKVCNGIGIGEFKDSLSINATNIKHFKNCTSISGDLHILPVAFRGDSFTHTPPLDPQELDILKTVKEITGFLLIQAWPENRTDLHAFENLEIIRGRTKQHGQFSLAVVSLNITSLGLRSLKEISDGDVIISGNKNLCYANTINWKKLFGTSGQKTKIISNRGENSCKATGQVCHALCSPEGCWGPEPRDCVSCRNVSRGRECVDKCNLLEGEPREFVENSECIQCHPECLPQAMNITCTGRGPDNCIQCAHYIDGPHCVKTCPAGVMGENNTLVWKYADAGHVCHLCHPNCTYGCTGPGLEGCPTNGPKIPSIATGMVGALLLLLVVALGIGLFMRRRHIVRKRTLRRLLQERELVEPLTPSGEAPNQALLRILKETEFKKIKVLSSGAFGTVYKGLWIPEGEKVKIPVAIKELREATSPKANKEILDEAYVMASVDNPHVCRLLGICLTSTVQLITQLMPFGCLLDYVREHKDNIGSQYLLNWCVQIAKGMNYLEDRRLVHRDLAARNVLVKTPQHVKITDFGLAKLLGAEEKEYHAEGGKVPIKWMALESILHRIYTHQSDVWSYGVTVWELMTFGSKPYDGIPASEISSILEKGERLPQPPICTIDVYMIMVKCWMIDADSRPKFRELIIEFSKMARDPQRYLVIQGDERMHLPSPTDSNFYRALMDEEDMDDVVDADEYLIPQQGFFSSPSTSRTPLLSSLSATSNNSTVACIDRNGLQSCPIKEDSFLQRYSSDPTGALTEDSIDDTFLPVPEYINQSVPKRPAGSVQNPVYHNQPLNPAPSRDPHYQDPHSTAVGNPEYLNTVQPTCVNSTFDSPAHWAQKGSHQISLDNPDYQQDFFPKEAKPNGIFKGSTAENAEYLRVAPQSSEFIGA

[14] = system: Epidermal growth factor receptor (Homo sapiens), P00533 [G719C]; assay: Inhibition of EGFR G719C mutant (unknown origin) expressed in expressed in Escherichia coli BL21 at 1 uM incubated for 1 hr by Eurofins-KinomeScan assay relative to control
Epidermal growth factor receptor (Homo sapiens), P00533 [G719C], sequence (P00533 whole entry G719C): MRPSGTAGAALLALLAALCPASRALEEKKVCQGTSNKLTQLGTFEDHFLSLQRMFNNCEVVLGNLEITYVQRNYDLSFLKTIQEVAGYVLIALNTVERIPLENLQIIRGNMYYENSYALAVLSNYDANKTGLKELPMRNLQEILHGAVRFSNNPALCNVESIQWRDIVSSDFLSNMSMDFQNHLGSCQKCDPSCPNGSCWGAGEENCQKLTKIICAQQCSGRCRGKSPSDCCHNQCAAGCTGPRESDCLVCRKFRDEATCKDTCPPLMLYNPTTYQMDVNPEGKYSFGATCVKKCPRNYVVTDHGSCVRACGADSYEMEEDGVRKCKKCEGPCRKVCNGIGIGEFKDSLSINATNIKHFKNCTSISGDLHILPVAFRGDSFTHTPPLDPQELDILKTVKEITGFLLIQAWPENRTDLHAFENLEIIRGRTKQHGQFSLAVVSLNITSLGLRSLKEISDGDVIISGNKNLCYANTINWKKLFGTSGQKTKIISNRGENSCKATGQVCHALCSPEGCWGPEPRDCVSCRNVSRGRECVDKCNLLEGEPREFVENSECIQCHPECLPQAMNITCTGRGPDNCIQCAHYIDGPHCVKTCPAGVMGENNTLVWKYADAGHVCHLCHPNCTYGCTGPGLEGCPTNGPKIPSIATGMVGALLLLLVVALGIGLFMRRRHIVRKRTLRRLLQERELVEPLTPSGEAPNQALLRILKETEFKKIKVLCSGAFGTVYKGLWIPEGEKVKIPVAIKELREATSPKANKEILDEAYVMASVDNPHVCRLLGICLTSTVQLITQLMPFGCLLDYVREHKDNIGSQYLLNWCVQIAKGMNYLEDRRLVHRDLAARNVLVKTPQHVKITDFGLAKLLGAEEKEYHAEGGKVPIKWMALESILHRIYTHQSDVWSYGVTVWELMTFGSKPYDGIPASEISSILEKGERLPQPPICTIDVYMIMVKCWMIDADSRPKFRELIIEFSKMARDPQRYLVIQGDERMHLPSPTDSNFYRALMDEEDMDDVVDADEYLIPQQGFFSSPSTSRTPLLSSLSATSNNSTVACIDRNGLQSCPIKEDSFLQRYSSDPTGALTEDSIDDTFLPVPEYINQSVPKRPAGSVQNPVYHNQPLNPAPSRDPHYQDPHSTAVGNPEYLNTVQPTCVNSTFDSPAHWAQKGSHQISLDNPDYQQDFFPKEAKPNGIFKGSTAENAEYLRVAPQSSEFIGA

TMD8 [15] = assay: Induction of pyroptosis in human TMD8 cells assessed as upregulation of NLRP7 gene expression at 1 uM incubated for 8 hrs by RNA-sequencing analysis; assay type: functional, cell-based; in short: as §1
[16] = molecular target: T1, Tyrosine-protein kinase BTK; details: OCILY7, dose 500.0 nM, time 1.0 hrs; remark: listed apart in the source
TMD8 [17] = assay: Downregulation of CYP1A1 gene expression in human TMD8 cells at 1 uM incubated for 8 hrs by RNA-sequencing analysis; assay type: functional, cell-based; in short: as §1
TMD8 [18] = assay: Induction of necroptosis in human TMD8 cells assessed as upregulation of RIPK1 gene expression at 1 uM incubated for 8 hrs by RNA-sequencing analysis; assay type: functional, cell-based; in short: as §1
TMD8 [19] = assay: Induction of apoptosis in human TMD8 cells assessed as late apoptotic cells at 100 nM incubated for 72 hrs by Annexin-V/PI staining based flow cytometry (reference value: 25.4 %); assay type: functional
[20] = molecular target: T1, Tyrosine-protein kinase BTK; details: OCILY7, dose 500.0 nM, time 1.0 hrs; remark: listed apart in the source
TMD8 [21] = assay: Induction of apoptosis in human TMD8 cells assessed as viable cells at 1000 nM incubated for 72 hrs by Annexin-V/PI staining based flow cytometry (reference value: 66 %); assay type: functional; details: read-out: Activity
TMD8 [22] = assay: Induction of pyroptosis in human TMD8 cells assessed as upregulation of TLR8 gene expression at 1 uM incubated for 8 hrs by RNA-sequencing analysis; assay type: functional, cell-based; in short: as §1
[23] = molecular target: T1, Tyrosine-protein kinase BTK; details: OCILY7, dose 500.0 nM, time 1.0 hrs; remark: listed apart in the source
[24] = molecular target: T1, Tyrosine-protein kinase BTK; assay: Inhibition of NanoLuc fused BTK (unknown origin) transiently transfected in HEK293 cells incubated for 1 hr by NanoBRET assay; assay type: cell-based
TMD8 [25] = assay: Induction of apoptosis in human TMD8 cells assessed as early apoptotic cells at 1000 nM incubated for 72 hrs by Annexin-V/PI staining based flow cytometry (reference value: 4.8 %); assay type: functional
TMD8 [26] = assay: Induction of necroptosis in human TMD8 cells assessed as upregulation of TNFSF10 gene expression at 1 uM incubated for 8 hrs by RNA-sequencing analysis; assay type: functional, cell-based; in short: as §1
TMD8 [27] = assay: Induction of apoptosis in human TMD8 cells assessed as necrotic cells at 1000 nM incubated for 72 hrs by Annexin-V/PI staining based flow cytometry (reference value: 3 %); assay type: functional
TMD8 [28] = assay: Induction of apoptosis in human TMD8 cells assessed as necrotic cells at 10 nM incubated for 72 hrs by Annexin-V/PI staining based flow cytometry (reference value: 3 %); assay type: functional
[29] = molecular target: T1, Tyrosine-protein kinase BTK; assay: Covalent inhibition of full-length BTK (unknown origin) expressed in Escherichia coli BL21 (DE3) at 100 nM incubated for 1 hr in presence of ATP by ADP-Glo kinase assay relative to control
[30] = Stability in human plasma assessed as parent compound remaining incubated for 3 hrs by UPLC-MS analysis; assay type: ADME, cell-free; details: read-out: Stability
TMD8 [31] = assay: Downregulation of EGR2 gene expression in human TMD8 cells at 1 uM incubated for 8 hrs by RNA-sequencing analysis; assay type: functional, cell-based
In short: (§2)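 TMD8 cells (RPMI-1640, 10% FBS, penicillin/streptomycin, 2 mM glutamine) exposed to compound or DMSO vehicle for 8 h; total RNA extracted for RNA-seq. Differential expression versus DMSO scored at FDR < 0.01 with log2 fold change beyond ±0.5.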

TMD8 [32] = assay: Downregulation of CD83 gene expression in human TMD8 cells at 1 uM incubated for 8 hrs by RNA-sequencing analysis; assay type: functional, cell-based; in short: as §2
TMD8 [33] = assay: Downregulation of NR4A1 gene expression in human TMD8 cells at 1 uM incubated for 8 hrs by RNA-sequencing analysis; assay type: functional, cell-based; in short: as §2
TMD8 [34] = assay: Downregulation of NFKBID gene expression in human TMD8 cells at 1 uM incubated for 8 hrs by RNA-sequencing analysis; assay type: functional, cell-based; in short: as §2
TMD8 [35] = assay: Downregulation of LTA gene expression in human TMD8 cells at 1 uM incubated for 8 hrs by RNA-sequencing analysis; assay type: functional, cell-based; in short: as §2
TMD8 [36] = assay: Downregulation of IL-10 gene expression in human TMD8 cells at 1 uM incubated for 8 hrs by RNA-sequencing analysis; assay type: functional, cell-based; in short: as §2
[37] = molecular target: T1, Tyrosine-protein kinase BTK

Row | SMILES | inhibition [6] | inhibition [8] | inhibition [11] | inhibition [13] | inhibition [14] | inhibition [16] | inhibition [20] | inhibition [23] | inhibition [29] [%] | also measured
1 | CNC(=O)c1cnc(S(C)(=O)=O)nc1N1CCC[C@H](n2nc(-c3ccc(Oc4ccccc4)cc3)c3c(N)ncnc32)C1 | Active | Active | inactive | Active | Active | inactive | Active | inactive | – | Activity (TMD8 [1]): Active; inhibition [2]: inactive; Activity (TMD8 [3]): Active; Activity (TMD8 [4]): 4.6%; Activity (TMD8 [5]): 26.6%; Activity (TMD8 [7]): Active; Activity (TMD8 [9]): 3.4%; K [10]: 47 10^-5/s; inhibition [12]: Active; Activity (TMD8 [15]): Active; Activity (TMD8 [17]): Active; Activity (TMD8 [18]): Active; Activity (TMD8 [19]): 53%; viability at 1 µM (TMD8 [21]): 14.7%; Activity (TMD8 [22]): Active; pIC50 [24]: 9.22; Activity (TMD8 [25]): 14.5%; Activity (TMD8 [26]): Active; Activity (TMD8 [27]): 4.5%; Activity (TMD8 [28]): 3.9%
2 | CCCCS(=O)(=O)c1nccc(C(=O)N2CCC[C@H](n3nc(-c4ccc(Oc5ccccc5)cc4)c4c(N)ncnc43)C2)n1 | – | – | – | – | – | – | – | – | 40 | –
3 | CS(=O)(=O)c1nccc(C(=O)N2CCC[C@H](n3nc(-c4ccc(Oc5ccccc5)cc4)c4c(N)ncnc43)C2)n1 | – | – | – | – | – | – | – | – | 80 | –
4 | Nc1ncnc2c1c(-c1ccc(Oc3ccccc3)cc1)nn2[C@H]1CCCN(C(=O)c2cnc(S(=O)(=O)c3ccccc3)nc2)C1 | – | – | – | – | – | – | – | – | 40 | –
5 | CS(=O)(=O)c1ncc(C(=O)N2CCC[C@H](n3nc(-c4ccc(Oc5ccccc5)cc4)c4c(N)ncnc43)C2)cn1 | – | – | – | – | – | – | – | – | 80 | –
6 | COC(=O)c1cnc(S(C)(=O)=O)nc1N1CCC[C@H](n2nc(-c3ccc(Oc4ccccc4)cc3)c3c(N)ncnc32)C1 | Active | Active | inactive | Active | Active | inactive | Active | inactive | – | –
7 | CCOC(=O)c1cnc(S(C)(=O)=O)nc1N1CCC[C@H](n2nc(-c3ccc(Oc4ccccc4)cc3)c3c(N)ncnc32)C1 | Active | Active | inactive | Active | Active | inactive | Active | inactive | > 95 | remaining at 3 h [30]: 22%
8 | CCCCS(=O)(=O)c1ncc(C(=O)N2CCC[C@H](n3nc(-c4ccc(Oc5ccccc5)cc4)c4c(N)ncnc43)C2)cn1 | – | – | – | – | – | – | – | – | 40 | –
9 | CS(=O)(=O)c1ncc(Cl)c(C(=O)N2CCC[C@H](n3nc(-c4ccc(Oc5ccccc5)cc4)c4c(N)ncnc43)C2)n1 | – | – | – | – | – | – | – | – | 80 | –
10 | C=CC(=O)N1CCC[C@@H](n2nc(-c3ccc(Oc4ccccc4)cc3)c3c(N)ncnc32)C1 | – | – | – | – | – | – | – | – | – | Activity (TMD8 [31]): Active; Activity (TMD8 [32]): Active; Activity (TMD8 [33]): Active; Activity (TMD8 [34]): Active; Activity (TMD8 [35]): Active; Activity (TMD8 [36]): Active
11 | Cc1cnc(S(C)(=O)=O)nc1N1CCC[C@H](n2nc(-c3ccc(Oc4ccccc4)cc3)c3c(N)ncnc32)C1 | Active | Active | inactive | Active | Active | inactive | Active | inactive | – | inhibition [2]: inactive; Kinact [37]: 0.007 s⁻¹; inhibition [12]: Active
